PMI act hi M6P = human PMI activators, high substrate, primary screen, biochemical, fluorescence intensity, near-saturating mannose 6-phosphate; Mannose-6-phosphate isomerase (Homo sapiens), P34949; coupled PMI enzyme assay, resazurin fluorescence, 20 min; active compounds read high; 1 = untreated enzyme, 0 = substrate-free blank; activation factor at 20 µM; 190,000 compounds, 0.34% hits;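 active means activation factor of 2 or more at 20 µM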
Target sequence (P34949 whole entry, looked up): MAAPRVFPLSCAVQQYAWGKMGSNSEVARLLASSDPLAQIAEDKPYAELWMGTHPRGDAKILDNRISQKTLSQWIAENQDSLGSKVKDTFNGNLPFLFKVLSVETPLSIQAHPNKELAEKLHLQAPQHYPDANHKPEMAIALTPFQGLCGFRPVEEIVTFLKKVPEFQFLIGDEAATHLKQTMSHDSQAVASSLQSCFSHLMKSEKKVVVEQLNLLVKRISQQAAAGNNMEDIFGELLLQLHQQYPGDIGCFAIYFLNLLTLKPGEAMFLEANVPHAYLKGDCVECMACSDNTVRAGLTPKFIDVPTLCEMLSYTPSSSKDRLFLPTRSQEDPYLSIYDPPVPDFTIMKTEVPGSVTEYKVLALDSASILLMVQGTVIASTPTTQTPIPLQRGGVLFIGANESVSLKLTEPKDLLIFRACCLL
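Material: human phosphomannose isomerase with PGI, G6PDH, diaphorase coupling enzymes. Quantity: 15 ng/mL PMI. Medium: HEPES pH 7.4 buffer with MgCl2 and Tween-20. Reagent: Near-saturating mannose-6-phosphate, 1.0 mM. Compound: 20 µM single dose. Times: enzyme reaction with compound 20 min at room temperature. Detection: resorufin fluorescence at Ex 544/Em 590 nm.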
Redox H2O2 prof = compounds producing H2O2 with reducing agent – biochemical, NIH compound library profiling, artefact control for MLSCN library redox annotation, primary screen | DTT-dependent redox cycling H2O2, phenol red/HRP absorbance; 100% = 100 µM peroxide control, 0% = buffer | activation, % at 10 µM | 200,000 compounds, 0.03% hits | AID 878, 2007;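 active means activation of at least 50% relative to the plate's high and low controls in the primary single-dose screen; inactive means activation below 50%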;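 further: compound incubated with DTT at 0.8 mM final as the reducing agent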
Diaphorase inh = diaphorase inhibitors and chemical oxidizers, primary screen, counter-screen for diaphorase-coupled primary assays, biochemical, uHTS, resorufin fluorescence | inhibition, % at 20 µM | diaphorase resazurin-to-resorufin fluorescence, NADH, 16 min; bacterial (C. kluyveri) enzyme, not human | AID 1217, 2008 | 190,000 compounds, 0.69% hits;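 active means primary screen inhibition at 20 µM above a set limit, cut at about 50% in these data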
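Assay system: diaphorase enzyme from Clostridium kluyveri. Quantity: enzyme working solution with 0.14 U/mL diaphorase. Schedule: reaction incubation of 16 min at room temperature. Technique: resorufin fluorescence, excitation 544 nm, emission 590 nm. Controls: No-NADH positive control and DMSO neutral control.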
Diaphorase act = compounds boosting diaphorase resazurin reduction – biochemical, uHTS, resorufin fluorescence, counter-screen for diaphorase-coupled primary assays, primary screen. Diaphorase/resazurin coupled assay, 16 min; active compounds read high; 1 = vehicle wells, 0 = NADH-free wells. activation factor at 20 µM. 190,000 compounds, 0.005% hits. AID 1229, 2008;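 active means diaphorase activity raised at least twofold by the compound at 20 µM; inactive means activation factor below 2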
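Assay system: Purified diaphorase enzyme from Clostridium kluyveri | Amount: Enzyme 0.07 U/mL final | Dosing: Compound 20 µM once, DMSO 1% | Timing: 16 min reaction at room temperature | Detection: Fluorescence, excitation 544 nm and emission 590 nm | Evaluation: Higher resorufin formation from activation or reduction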
G6PDH counter = L. mesenteroides G6PDH inhibitors, counter-screen for G6PDH-coupled screening assays, biochemical, Leuconostoc mesenteroides enzyme; Purified L. mesenteroides G6PDH, diaphorase/resazurin coupled fluorescence, 45 min; inhibition, % at 5 µM; AID 1020, 2008; 200,000 compounds, 0.12% hits; in the data active means inhibition above about 50%
PMI activator = activators of human PMI, primary screen, biochemical, fluorescence intensity, near-Km mannose 6-phosphate; purified human PMI, coupled resazurin fluorescence, 20 min; active compounds read high; 1 = vehicle control, 0 substrate-free wells; activation factor at 20 µM; AID 1214, 2008; Mannose-6-phosphate isomerase (Homo sapiens), P34949; 190,000 compounds, 0.005% hits;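 active means activation factor of 2 or more at 20 µM, relative to plate controls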
Large screens that a line does not name were inactive. In the library only some 1.1% were active in any assay of this set; here they are far more common.

COc1ccc(CCN=C(NS(=O)(=O)c2ccccc2)c2ccccc2)cc1OC	none
Cc1csc(NC(=O)c2cc3c(C)nn(Cc4ccccc4Cl)c3s2)n1	none
Cc1cccc2nc(-c3ccco3)c(Nc3ccc4c(c3)OCO4)n12	Diaphorase inh 72
COCCNC(=S)Nc1ccc(Cl)c(Cl)c1	none
Cc1c(O)ccc(/C(Cc2ccc3ccccc3n2)=N\O)c1O	none
CC1OC2(C)OC(=N)C1(C#N)C(C#N)(C#N)C2c1ccccc1 (configuration not stated)	none
CCOC(=O)CSc1nnc(CNc2cccc(Cl)c2)n1-c1ccccc1	none
Cc1ccc(C)c(CSc2ccc3nnc(-c4ccccn4)n3n2)c1	none
COc1cc(C(Nc2ccccn2)c2ccc3ccc(C)nc3c2O)cc(OC)c1O (configuration not stated)	Diaphorase inh 63, G6PDH counter 61
COC(=O)C(NNc1ccccc1)(NC(=O)c1cccc(F)c1)C(F)(F)F (configuration not stated)	PMI act hi M6P 2.2
O=C(Cc1cnn(-c2ccccc2)c1)c1ccc(O)c(O)c1O	Diaphorase inh 69
COCCNC(=O)C(OC(=O)C1=Cc2ccccc2OC1)C(C)C (configuration not stated)	none
CC(=NCc1cccc(Cl)c1)c1nc(-c2ccco2)oc1O	none
Nc1c(C(=O)Nc2ccccc2)sc2nc3c(c(-c4ccco4)c12)CCC3	Diaphorase inh 69
CCOc1ccc2[nH]c(=O)c(CN(CC3COCCO3)C(=O)c3ccc(C)cc3)cc2c1 (configuration not stated)	none
COc1ccc(-c2cc3nc(-c4ccccc4)cc(N4CCCC(O)C4)n3n2)cc1 (configuration not stated)	none
CN1C(=O)/C(=C/c2ccccc2Cl)Sc2ccc(C(=O)NCc3cccnc3)cc21	none
CC1(C)CNc2cc(N)ccc2S1	Diaphorase inh 72
Cc1ccc(NC(=O)c2cc(=O)n(Cc3ccccc3)c(=O)[nH]2)cc1C	none
O=[N+]([O-])c1c(NCCCO)cc(SCc2ccco2)c2nonc12	Diaphorase inh 66
COc1cc(S(=O)(=O)Nc2ccc(C)cc2)ccc1N=Cc1c(C)c(C#N)c(=O)n(C)c1O	none
Cc1ccc(N2C(=O)[C@@H]3[C@H](C2=O)[C@H]2C=C(C(=O)c4ccccc4)C=CN2[C@@H]3C(=O)c2ccc(Cl)cc2)cc1	PMI act hi M6P 2.1
O=C(CCC(=O)N(CC(=O)NC1CCCCC1)Cc1cccs1)Nc1ccccn1	none
Nc1ccc2nn(-c3ccccc3)nc2c1	Diaphorase inh 60.4
CC(=O)OCCCNc1cc(Sc2ccc(C)cc2)c2nonc2c1[N+](=O)[O-]	none
CCc1nn(-c2ccccc2)c(=S)c2ccccc12	none
COc1ccc(O)c(N)c1	Diaphorase inh 61.8
CC(=O)N1CCCN(Cc2cn(-c3cc(C)ccc3C)nc2-c2ccccc2)CC1	none
COc1cc(/C=C2\CC/C(=C\c3cc(OC)c(O)c(OC)c3)C2=O)cc(OC)c1O	Diaphorase inh 71, G6PDH counter 56
CC(O)CC(C(=O)NNc1ccccc1)C(=O)NNc1ccccc1 (configuration not stated)	PMI act hi M6P 2.5
COc1ccc(CSc2nnc(Cc3sc(-c4ccccc4)nc3-c3ccccc3)o2)cc1	none
O=C(NNC(=O)C(O)(c1ccccc1)c1ccccc1)C1CC1	none
COc1cc(CNc2ccc(N3CCN(C(C)=O)CC3)cc2)ccc1OCc1ccc(F)cc1	none
CCOc1ccc(OCC)c(NC(=O)Nc2ccc3c(c2)N(C)C(=O)CS3)c1	none
COc1ccc(CCNC(=O)Nc2ccccc2[N+](=O)[O-])cc1	none
O=C(CCN1C(=O)C2C3C=CC(C3)C2C1=O)NCCN1CCCc2ccccc21 (configuration not stated)	PMI act hi M6P 2.1
O=C1OC(Nc2ccc3ncccc3c2)c2ccccc21 (configuration not stated)	Diaphorase inh 56
Cc1cc2cc(CCNC(=O)C(C)C)c(=O)[nH]c2cc1C	none (no result: PMI act hi M6P, Diaphorase inh, Diaphorase act, G6PDH counter, PMI activator)
O=C(CSc1ccccc1C(=O)O)c1ccc([N+](=O)[O-])cc1	PMI act hi M6P 2.2
CC(CN1CCOCC1)OC(=O)c1ccc(Br)cc1 (configuration not stated)	G6PDH counter 57
CCO[C@@H]1OC(C(=O)N2CCN(Cc3ccc4c(c3)OCO4)CC2)=C[C@H](c2cn(C(C)=O)c3ccccc23)[C@H]1CCCO	Diaphorase inh 56
Cn1ccnc1Sc1cc(NCCCO)c([N+](=O)[O-])c2nonc12	none
O=C(NCc1ccccc1)c1sc(=S)n2c1[nH]c(=O)c1ccccc12	Diaphorase inh 73
CCOc1cccc(CNc2ccc(O)cc2)c1OCc1ccc(Cl)cc1	none
O=C(COC(=O)c1cc(=O)[nH]c(=O)[nH]1)Nc1cccc(S(=O)(=O)N2CCOCC2)c1	none
CC(=O)N1CCC(=NNc2ccnc3cc(Cl)ccc23)CC1	PMI act hi M6P 2.3
O=[N+]([O-])c1cc([N+](=O)[O-])c2cccnc2c1Oc1ccccc1O	Diaphorase inh 60
O=[N+]([O-])c1cc(Cl)c(O)c2ncccc12	G6PDH counter 59
O=[N+]([O-])c1ccc(O)c2ncccc12	G6PDH counter 66
Oc1ccc(/C(Cc2ccc3ccccc3n2)=N\Nc2ccccc2)c(O)c1	PMI act hi M6P 2.3
O=C(Cc1ccccc1)NC(Nc1cccc2ccccc12)C(Cl)(Cl)Cl (configuration not stated)	Diaphorase inh 69
Nn1cc(-c2ccccc2)nc1SCC(=O)N1CCN(S(=O)(=O)c2ccc3ccccc3c2)CC1	none
Nc1ccc2c(c1)COC2=O	none
CCOC(=O)C1(C)/C(=N/Nc2ccccc2Cl)C(=O)C(=O)N1c1ccccc1 (configuration not stated)	PMI act hi M6P 2.1
CC(=O)OCCNc1cc(Sc2nc3ccccc3[nH]2)c2nonc2c1[N+](=O)[O-]	none
CCCCCc1ccc(C(=O)CCCC)c(=S)[nH]1	Diaphorase inh 57
CS(=O)(=O)Nc1ccccc1C(=O)O	none
C#CCOCCOCCOCCNc1nc(N2CCN(C(=O)C(Cc3ccc(O)cc3)n3cc(C(N)C(C)CC)nn3)CC2)nc(N2CCN(C(=O)C(Cc3ccc(O)cc3)n3cc(C(N)C(C)CC)nn3)CC2)n1 (configuration not stated)	none
CC(=O)OCCNc1cc(SCc2ccco2)c2nonc2c1[N+](=O)[O-]	Diaphorase inh 77
CN1c2ccccc2N(C)C1(C)c1ccccc1	none
C#CCOCCOCCOCCNc1nc(N2CCOCC2)nc(N2CCN(C(=O)[C@H](Cc3ccc(O)cc3)n3cc([C@@H](N)C(C)CC)nn3)CC2)n1 (some centres not stated)	Diaphorase inh 79
C=CCn1c(C)c(C(C)=O)c(N2CCCC2)nc1=S	Diaphorase inh 56

Assay outcomes (PubChem)
